Dynein cargo inh: blocks dynein driven cargo transport along microtubules; 3617.4 mouse cells, GR-EGFP nuclear translocation imaging; test concentration mostly 20 µM; stimulated with dexamethasone, 1 µM; stronger effect = lower value; AID 1381; z-score, hits read low; 0.47% of 220,000 active;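 active = plate z-score of nuclear minus cytoplasmic receptor signal below a set negative limit, without overly bright fluorescence or cell loss, cut at about -3.5 in these data, passing the limit was not always enough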;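 also: z-score of nuclear minus cytoplasmic ring GR-EGFP intensity difference per well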
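Buffer or medium: tet-free, stripped-serum medium; Also added: dexamethasone, 1.0 µM final; Technique: high-content fluorescence imaging after fixation; Times: 48 h induction, 1 h compound, 30 min dex at 37 °C; Read-out: per-cell GR-EGFP intensity, nucleus versus surrounding cytoplasmic ring, well-averaged.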
ABCB6 inh 2: blocks the human ABCB6 transporter | Q9NP58 | K562-ABCB6 porphyrin accumulation, flow cytometry, 1 h; stronger effect = lower value | fluorescence ratio to DMSO, % at 10 µM | 0.19% of 360,000 active | AID 602162;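 active = fluorescence ratio to DMSO below 75%, the collection mean minus 3 SD; inconclusive = too few cells collected in the well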;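 also: signal is porphyrin accumulated inside mitochondria; 100% equals median channel fluorescence of DMSO control wells; lower ratio means ABCB6 inhibition with less porphyrin fluorescence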
KCC2 mod: modulates chloride dependent transport by human KCC2; 2.2% of 190,000 active; KCC2 cells, thallium flux FluoZin-2 fluorescence; B-score of Tl+ flux slope (higher = more flux/activation; lower = inhibition) at 10 µM; Q9H2X9;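 active = thallium flux slope and its plate-corrected score both differing from the plate sample mean at a set confidence after two filtering rounds, in either direction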;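 also: slope of fluorescence scaled to starting intensity during 10 to 20 s after thallium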
Target sequence (Q9H2X9 whole entry, looked up): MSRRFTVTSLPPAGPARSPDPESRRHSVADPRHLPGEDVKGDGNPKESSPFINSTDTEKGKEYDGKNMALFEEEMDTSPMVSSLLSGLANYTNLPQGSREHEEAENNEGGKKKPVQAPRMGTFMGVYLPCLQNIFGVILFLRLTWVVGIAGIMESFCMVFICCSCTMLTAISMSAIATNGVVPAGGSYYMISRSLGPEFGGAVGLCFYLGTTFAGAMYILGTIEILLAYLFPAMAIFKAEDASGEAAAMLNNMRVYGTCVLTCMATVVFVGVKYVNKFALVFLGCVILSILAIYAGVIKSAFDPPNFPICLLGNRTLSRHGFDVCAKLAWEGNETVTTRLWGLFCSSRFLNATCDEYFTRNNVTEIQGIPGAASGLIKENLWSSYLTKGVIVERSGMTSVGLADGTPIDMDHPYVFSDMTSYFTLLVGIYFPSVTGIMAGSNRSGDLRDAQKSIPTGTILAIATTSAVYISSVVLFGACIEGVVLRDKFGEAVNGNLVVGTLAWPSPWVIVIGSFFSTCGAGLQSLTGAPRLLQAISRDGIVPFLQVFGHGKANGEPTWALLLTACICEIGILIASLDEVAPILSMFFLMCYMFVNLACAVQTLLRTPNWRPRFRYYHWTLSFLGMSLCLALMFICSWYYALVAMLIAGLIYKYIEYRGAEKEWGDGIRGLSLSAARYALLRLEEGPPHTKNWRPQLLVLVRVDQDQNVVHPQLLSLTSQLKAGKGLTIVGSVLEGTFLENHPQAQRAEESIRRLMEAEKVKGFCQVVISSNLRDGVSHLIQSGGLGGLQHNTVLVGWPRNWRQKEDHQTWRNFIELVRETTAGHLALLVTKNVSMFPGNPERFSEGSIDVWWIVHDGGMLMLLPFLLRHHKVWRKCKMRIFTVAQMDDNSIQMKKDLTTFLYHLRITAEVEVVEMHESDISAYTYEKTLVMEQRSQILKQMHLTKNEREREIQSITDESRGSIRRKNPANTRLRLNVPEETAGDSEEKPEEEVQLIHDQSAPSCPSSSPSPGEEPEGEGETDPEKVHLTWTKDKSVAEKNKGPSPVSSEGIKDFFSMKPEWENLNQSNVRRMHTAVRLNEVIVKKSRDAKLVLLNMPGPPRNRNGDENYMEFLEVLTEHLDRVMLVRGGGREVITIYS
pCIP destab: lowers stability of the mouse p/CIP coactivator protein. Q05BA5. F442A p/CIP-EGFP cells, EGFP fluorescence, 16 h. decrease of EGFP signal, % at 10 µM. 0.01% of 290,000 active. AID 1984;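 active = EGFP signal decrease of at least 30% at 10 µM or well 3 SD below plate mean, unless failing retest; inactive = the rest, including hits failing retest or dose response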
V-ATPase pH: regulators of yeast V-ATPase proton transport; S. cerevisiae, pHLuorin cytosolic pH fluorescence; response, % at 10 µM; 0.37% of 350,000 active; AID 504577; in the data active = response mostly above about 7.3%, no sharp cut-off; inactive = mostly below about 5.4%; also: actives read high
KCC2 secondary: confirmation of human KCC2 transport modulators | normalised thallium flux (F/F0 slope) at 10 µM | HEK293-KCC2, thallium flux, FluoZin2 fluorescence; stronger effect = higher value | 15% of 3,700 active | shares compounds with KCC2 mod | AID 1713;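 active = thallium flux slope above the same plate's solvent-only control mean plus 3 SD; inconclusive = the two replicate wells disagree; inactive = no significant difference from solvent-only control wells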
KCC2 bumet counter: thallium flux despite bumetanide block in KCC2 cells, secondary assay 3; 49% of 3,700 active; normalized thallium flux at 10 µM; HEK293-KCC2 + bumetanide/ouabain, thallium flux FluoZin2; stronger effect = higher value; shares compounds with KCC2 mod;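 active = thallium entry rate above the same plate's blocked-transporter control wells by more than 3 SD; inconclusive = the two repeat wells disagree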;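 also: raw slope of fluorescence over initial fluorescence between 10 and 20 s after thallium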
KCC2 secondary2: confirmation of human KCC2 transport modulators. 23% of 3,700 active. shares compounds with KCC2 mod. normalized thallium flux at 10 µM. HEK293-KCC2, thallium flux FluoZin2 fluorescence; actives lie on both sides; F/F0 rise rate, 10–20 s post-thallium;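 active = thallium flux slope more than 3 SD above or below the plate's solvent-only control mean, mostly below; inconclusive = the two repeat wells disagreed; inactive = no significant shift from solvent-only controls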;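 also: raw slope with 0.1% DMSO as baseline and bumetanide as block control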
HEK293 Tl flux: acts in parental HEK cells, KCC2 counter-screen; 46% of 3,700 active; thallium flux rate (normalised fluorescence) at 10 µM; shares compounds with KCC2 mod; HEK293 parental cells, thallium flux FluoZin2, ouabain; baseline-ratio fluorescence slope, 10–20 s after thallium;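 active = thallium flux rate significantly above the same plate's solvent-only control wells, beyond their mean plus 3 SD; inconclusive = the two replicate wells gave conflicting results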
KCC2 retest ouab: modulates human KCC2 on retest with ouabain. shares compounds with KCC2 mod. HEK293-KCC2, thallium flux FluoZin2 fluorescence; bidirectional: low = inhibitor, high = activator. raw Tl+ flux slope (below DMSO = inhibition, above = activation) at 10 µM. 48% of 3,700 active;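 active = thallium flux slope beyond 3 SD from same-plate DMSO control mean in most replicates, usually higher, sometimes lower; inconclusive = repeat tests gave conflicting results; inactive = no significant difference from controls in most replicates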;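 also: slope of initial-normalized fluorescence between seconds 10 and 20 after thallium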
HEK293 Tl flux2: acts in parental HEK cells, second KCC2 counter-screen; shares compounds with KCC2 mod; HEK293 parental, thallium flux FluoZin-2 fluorescence slope; thallium flux slope at 10 µM; 33% of 3,700 active; AID 1718;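 active = thallium flux slope above the same plate's solvent-control mean plus 3 SD in both duplicate wells; inconclusive = duplicate wells that disagreed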;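 also: run without ouabain in cells lacking the KCC2 cotransporter; slope of fluorescence scaled to its starting value between 10 and 20 s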
* marks the source's active call; other numbers are inactive results; i = inactive; ? = inconclusive; / = no result given. The sample as a whole holds a higher share of hits than the screen did.

SMILES | Dynein cargo inh | ABCB6 inh 2 | KCC2 mod | pCIP destab | V-ATPase pH | KCC2 secondary | KCC2 bumet counter | KCC2 secondary2 | HEK293 Tl flux | KCC2 retest ouab | HEK293 Tl flux2
c1ccc(CNc2ncnc3sc4c(c23)CCC4)nc1 | 2.5 | 94 | -4.2* | 3 | -4 | 0.0097 | 0.0049 | 0.032 | 0.0059* | 0.021 | 0.01
COc1ccc(OC)c(NC(=O)COC(=O)COc2c(Cl)cc(Cl)c3ccc(C)nc23)c1 | / | 96 | / | / | -2 | / | / | / | / | / | /
CC1CCCC(NC(=O)COC(=O)CCSc2ccccc2)C1C (stereo not drawn) | 0.3 | 96 | / | 17 | 2 | 0.0076 | 0.0059 | 0.034 | 0.0069 | 0.017* | 0.01
COc1cc(C(=O)NCC(=O)NCCN2C(=O)S/C(=C\c3ccccc3Cl)C2=O)cc(OC)c1OC | / | 98 | / | / | 4 | / | / | / | / | / | /
COc1ccccc1CN(C)C(=O)c1ccccc1Sc1ccccc1C#N | / | 98 | / | -24 | -3 | / | / | / | / | / | /
NC(Cc1ccc(C(F)(F)F)cc1)c1csc(NC(=O)NCCc2ccccc2)n1 (stereo not drawn) | / | 93 | / | / | / | / | / | / | / | / | /
CCSc1nc2c(c(=O)[nH]c(=O)n2C)n1C/C=C(/C)Cl | -0.69 | 105 | 7* | -8 | -1 | 0.0088 | 0.0066 | 0.033 | 0.007 | 0.02 | 0.01
CCS(=O)(=O)N1Cc2ccccc2CC1C(=O)NCCc1c[nH]c2ccccc12 (stereo not drawn) | / | 102 | / | 3 | -3 | / | / | / | / | / | /
Cc1nc2c(-c3ccccc3)c[nH]n2c(=O)c1Cc1ccccc1 | 0.14 | 101 | 16* | 15 | 3 | 0.0067 | 0.025* | 0.036 | 0.02* | 0.03* | 0.019*
COc1ccc(C(C)C)cc1-c1cccc2nncn12 | / | 98 | / | / | / | / | / | / | / | / | /
CC(C)c1ccc(NC(=O)COc2ccccc2)cc1 | / | 100 | / | -2 | -3 | / | / | / | / | / | /
Fc1ccc(NC(=S)Nc2nccs2)cc1 | 1.9 | 99 | 77* | 9 | -3 | 0.03* | 0.064* | ? | 0.1* | 0.083* | 0.026*
O=C(CC(Cc1ccccc1)C(=O)O)Nc1cccc(C(F)(F)F)c1 (stereo not drawn) | / | 98 | / | 10 | / | / | / | / | / | / | /
Nc1[nH]c(C(=O)c2ccccc2)c(-c2ccc(Cl)cc2Cl)c1C(=O)c1ccc(Br)cc1 | / | 99 | / | / | / | / | / | / | / | / | /
COc1ccc(CCNc2cc(-c3ccccc3)nc3ncnn23)cc1 | -0.24 | 105 | 4.7* | -20 | / | 0.0071 | 0.0043 | 0.027 | 0.0068 | 0.017 | ?
N#C/C(=C\c1ccc(O)c([N+](=O)[O-])c1)c1nc2ccccc2s1 | 0.11 | 105 | -6.2* | -18 | 2 | 0.0079 | 0.006 | 0.032 | 0.007 | 0.013* | 0.01
O=C(CSc1ncnc2c(-c3ccc(Cl)cc3)nsc12)c1ccccc1 | 0.22 | 98 | / | -15 | 0 | 0.014* | 0.028* | 0.029 | 0.018* | ? | 0.01*
Fc1ccc(-c2nc3ccccc3[nH]2)cc1 | -0.086 | 92 | 0.69 | -13 | 2 | / | / | / | / | / | /
Cc1cccc(C)c1-n1nnnc1C1(C)CCC(=O)N1CCCN1CCOCC1 (stereo not drawn) | / | 101 | / | / | / | / | / | / | / | / | /
O=C(CSc1nc2c(c(=O)[nH]1)CCC2)Nc1cccc(F)c1 | / | 101 | / | 0 | 3 | / | / | / | / | / | /
O=C(CSc1nnc(COc2cccc3cccnc23)o1)c1ccc(F)cc1 | 0.6 | 96 | / | -3 | -3 | 0.0067 | 0.0052 | 0.033 | 0.0035 | 0.015* | 0.011
COc1ccc(C(=O)Nc2nnc(-c3ccccc3)o2)cc1OC | -0.54 | 96 | / | -9 | 0 | / | / | / | / | / | /
CCOC(=O)C(CSCC(=O)c1ccc(Cl)cc1)NC(=O)OC(C)(C)C (stereo not drawn) | -0.98 | 101 | -1.7 | 2 | 2 | / | / | / | / | / | /
CC1CCCN(C(=O)c2cccc(S(=O)(=O)Nc3cc(C(F)(F)F)ccc3Cl)c2)C1 (stereo not drawn) | 1.1 | 99 | -3.7* | -3 | -2 | 0.0078 | 0.0051 | 0.033 | 0.0076 | 0.015* | 0.011
COc1ccc(C(=O)NC(=S)NCc2ccc(-c3nc4ccccc4o3)cc2)cc1OC | -0.42 | 93 | 0.57 | -6 | 0 | / | / | / | / | / | /
SMILES | Dynein cargo inh | ABCB6 inh 2 | KCC2 mod | pCIP destab | V-ATPase pH | KCC2 secondary | KCC2 bumet counter | KCC2 secondary2 | HEK293 Tl flux | KCC2 retest ouab | HEK293 Tl flux2
COc1cccc(C2CC(=O)Nc3cc(C)c(C)cc32)c1 (stereo not drawn) | / | 100 | / | / | 6 | / | / | / | / | / | /
COc1ccc(S(=O)(=O)NC(CC(=O)NCCc2ccc(OC)c(OC)c2)c2ccco2)cc1 (stereo not drawn) | -0.66 | 99 | -0.091 | 0 | -4 | / | / | / | / | / | /
COC(=O)c1ccc(NC(=O)CSC2=Nc3ccccc3C3CC=NN23)cc1 (stereo not drawn) | -0.64 | 95 | -0.31 | 12 | -1 | / | / | / | / | / | /
O=C(Nc1ccc(Cc2ccncc2)cc1)c1ccc(N2CCOCC2)c([N+](=O)[O-])c1 | -0.21 | 98 | -5.9* | -9 | 4 | 0.0089 | ? | ? | 0.0074 | 0.016* | 0.01
Cc1ccc(NC(=S)c2ccncc2)c(C)c1 | / | 101 | / | 9 | 5 | / | / | / | / | / | /
O=C(CN1C(=O)NC(Cc2ccccc2)C1=O)Nc1ccccc1 (stereo not drawn) | -0.13 | 92 | -1.8 | -22 | 3 | / | / | / | / | / | /
O=C(NCCc1ccc(Cl)cc1)C1CCN(S(=O)(=O)N2CCCC2)CC1 | 0.38 | 94 | -6.7* | 2 | 2 | 0.0068 | 0.0047 | 0.028 | 0.0078 | 0.019 | 0.011
O=C(Nc1nnc(-c2ccccn2)o1)c1cccc(Cl)c1 | -0.14 | 104 | 11* | -6 | -3 | 0.0066 | 0.015* | 0.038 | 0.021* | 0.027* | 0.022*
COc1ccc(NC(=O)CS(=O)c2cccc(C(F)(F)F)c2)cc1 (stereo not drawn) | / | 101 | / | -17 | -4 | / | / | / | / | / | /
COc1cccc(NC(=S)N/N=C2\CC3CCC2(C)C3(C)C)c1 (stereo not drawn) | 2 | 107 | 11* | 14 | 0 | 0.0079 | 0.027* | ? | 0.024* | 0.031* | 0.03*
Cc1ccc(-c2cc(-c3n[nH]c(=S)n3C)c3ccccc3n2)cc1 | -1.6 | 92 | 11* | 16 | 0 | 0.0092 | 0.044* | 0.031 | 0.012* | ? | ?
O=C(C=Cc1cccc(O)c1)c1ccccc1O | / | 96 | / | / | 3 | / | / | / | / | / | /

From PubChem BioAssay
